A selection: hits, their analogues and other compounds. The true share with any hit is near 2.3%.
MT1-MMP act inh = blocks activation of human MT1-MMP; GFP/RFP ratio change, % at 20 µM; P50281; HT1080 RFP-PRO-GFP cells, GFP/RFP ratio fluorescence, overnight; percent of plate control window, DMSO zero; actives 0.061% (n = 360,000);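 active = GFP/RFP ratio change of at least 30% with cell ATP level not reduced by more than half and red fluorescence within 50% of control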
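Compound: 20 µM single dose, 1% DMSO / System: HT1080 RFP-PRO-GFP cells / Controls: DMSO and RFP-L50D-GFP cell wells / Read-out basis: GFP/RFP fluorescence ratio / Schedule: overnight compound exposure at 37 °C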
DNMT1 inh = DNMT1 (human) enzyme inhibition; P26358; DNMT1 molecular beacon, Hinp1I cleavage, fluorescence; inhibition (reported as % activation of signal), % at 10 µM; actives 0.83% (n = 360,000); in the data active = inhibition above about 50%
SUMO1 PPI mod = SUMO1-SIM interaction modulation. actives 0.33% (n = 360,000). inhibition, % at 20 µM. SUMO1 binding to a labelled peptide, TR-FRET, 1 h. AID 602429; in the data active = inhibition above about 37%
SKN-1 block = inhibitors of C. elegans SKN-1 | inhibition, % at 21.8 µM | actives 0.49% (n = 360,000) | C. elegans VP596 Pgst-4::GFP/RFP ratio, acrylamide-induced, 24 h;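 active = interference check ratio from 0.5 to 1.5 plus GFP to RFP signal ratio inhibition reaching or exceeding a fixed threshold, cut at about 30% in these data, passing the limit was not always enough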
CSN inh = blocks human CSN-mediated cullin deneddylation. inhibition, % at 12.5 µM. AID 651999. Purified CSN, SCF-Nedd8-OG deneddylation, fluorescence polarization. Q92905. actives 0.38% (n = 360,000);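 active = pattern-corrected inhibition above about 35%, with an unprinted fluorescence ratio check between 0.5 and 1.5, limit read from the data, passing the limit was not always enough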;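 note: 0% = enzyme with substrate and 100% = substrate without enzyme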
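Schedule: reaction 90 min, room temperature / Assay system: HEK293T-derived human Csn5 enzyme / Input: Csn5 at 0.24 nM final / Measure: inhibition of Csn5 cleavage, % / Control set: substrate-only high control, full reaction low control / Technique: fluorescence polarization of the substrate / Buffer or medium: Tris/NaCl/DTT buffer, pH 7.5 / Reagent: SCFSkp2-Nedd8OG substrate at 10 nM final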
Rpn11 inh = Rpn11 (human) deubiquitinase inhibition | O00487 | human 26S proteasome, Ub4-pepOG fluorescence polarization; 20S core pre-blocked with epoxomicin | inhibition, % at 20 µM | actives 0.59% (n = 360,000) | AID 588493;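 active = inhibition at 20 µM, scaled to each plate's controls, above about 33%, limit read from the data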
Rpn11 confirm = Rpn11 inhibition confirmation, single concentration. shares compounds with Rpn11 inh. purified human 26S proteasome, Ub4-pepOG fluorescence polarization; proteasome pretreated with epoxomicin. inhibition, % at 20 µM. actives 29% (n = 1,900). AID 602318
MMP-2 inh = counter-screen for RPN11 inhibitors: inhibition of human MMP-2 | inhibition, % at 20 µM | actives 4% (n = 1,900) | recombinant MMP-2, FRET peptide cleavage fluorescence | shares compounds with Rpn11 inh;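 note: human MMP-2 activated beforehand with APMA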
Thrombin inh = counter-screen for RPN11 inhibitors: inhibition of bovine thrombin. shares compounds with Rpn11 inh. bovine thrombin cleavage of Ub4-pepOG, fluorescence polarization. inhibition, % at 20 µM. actives 13% (n = 1,900);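 active = mean inhibition at least 40% at 20 µM, or signal 3 deviations below plate average, so some actives read negative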;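 note: plate controls were thrombin with DMSO for no effect and buffer wells lacking thrombin for full effect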
Target sequence (P00735 whole entry, looked up): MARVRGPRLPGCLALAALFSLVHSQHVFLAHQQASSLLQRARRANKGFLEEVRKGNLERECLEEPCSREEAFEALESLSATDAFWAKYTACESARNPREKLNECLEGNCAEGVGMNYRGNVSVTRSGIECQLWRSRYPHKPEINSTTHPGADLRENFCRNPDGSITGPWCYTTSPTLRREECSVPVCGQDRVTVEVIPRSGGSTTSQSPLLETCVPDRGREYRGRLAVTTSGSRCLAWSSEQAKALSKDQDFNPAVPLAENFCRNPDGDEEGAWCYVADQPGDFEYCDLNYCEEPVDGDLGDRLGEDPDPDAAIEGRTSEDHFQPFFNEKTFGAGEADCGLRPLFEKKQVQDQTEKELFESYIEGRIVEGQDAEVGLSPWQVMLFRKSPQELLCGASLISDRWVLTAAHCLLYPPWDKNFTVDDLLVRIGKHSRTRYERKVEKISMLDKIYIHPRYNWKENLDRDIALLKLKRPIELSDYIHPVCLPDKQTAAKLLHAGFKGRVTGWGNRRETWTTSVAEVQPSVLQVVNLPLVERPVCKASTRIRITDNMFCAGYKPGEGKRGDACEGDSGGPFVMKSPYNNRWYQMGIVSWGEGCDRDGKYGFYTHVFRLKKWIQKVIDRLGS
Numbers without * were called inactive; . = not tested or not shown. Cut-off read from the data, not from the text of the source, unless noted: active = inhibition above about 40%; inactive = the rest.

SMILES | MT1-MMP act inh | DNMT1 inh | SUMO1 PPI mod | SKN-1 block | CSN inh | Rpn11 inh | Rpn11 confirm | MMP-2 inh | Thrombin inh
CCCNC(=O)C1(C)CCCN(Cc2ccc(-c3ccccn3)cc2)C1 (stereo not drawn) | 2 | 0 | -1 | -7 | 0 | 1 | . | . | .
O=C(CSc1nnc2c(n1)[nH]c1ccc(F)cc12)OCc1ccccc1 | 7 | 6 | -1 | 1 | -7 | 89* | -5 | 7 | -10
O=[N+]([O-])c1ccc(N/N=C\c2ccccc2OCc2ccccc2)cc1 | -23 | -5 | -22 | -5 | 16 | 37 | . | . | .
O=C1/C(=C/c2ccc([N+](=O)[O-])cc2)C=C(c2ccccc2)N1c1ccccc1 | -6 | 3 | -22 | 9 | 11 | 40* | 8 | 17 | -2
Cc1ccccc1CN1C(=O)C(C)Sc2ccc(-c3ccco3)cc21 (stereo not drawn) | -8 | 58* | 6 | 6 | 30 | 60* | 46* | 4 | 25
CCOC(=O)c1c(NC(=O)CSc2nc3cccnc3n2C)sc(C(C)=O)c1C | -4 | -16 | 0 | 12 | 3 | 35* | 21 | -23 | -5
CCN(CC)c1ccc(C=C2C(=O)OC(c3ccccc3)OC2=O)cc1 (stereo not drawn) | 5 | 2 | -1 | 23 | 14 | 77* | 77* | 6 | 76*
CC(C(=O)Nc1ccc(C(=O)O)c(O)c1)N1C(=O)/C(=C\c2ccco2)SC1=S (stereo not drawn) | 14 | 95* | 88* | 18 | 53* | 74* | 45* | 34 | -6
CCCCC1=CC2=CC(=O)C(C)(OC(=O)C3CCCC3)C(=O)C2=CO1 (stereo not drawn) | 10 | 14 | 6 | 20 | 28 | 42* | 46* | 4 | 28
CC1(C)OC2CC3C4CCC5=CC(=O)C=CC5(C)C4(F)C(O)CC3(C)C2(C(=O)CO)O1 (stereo not drawn) | 4 | 5 | 4 | 17 | 1 | 4 | . | . | .
COc1ccccc1-n1c(SCC(=O)Nc2cccc(S(N)(=O)=O)c2)nc2ccccc2c1=O | -2 | -2 | -2 | 7 | -8 | 5 | . | . | .
CCOC(=O)c1c(NC(=O)CN2CCCc3ccccc32)sc(C)c1CC | -10 | 5 | -2 | 11 | 7 | 44* | -1 | -26 | 6
N#C/C(=C\c1cn(CCOc2ccccc2)c2ccccc12)C(=O)NCc1ccco1 | 3 | 14 | 1 | 10 | -2 | 36* | 8 | -44 | -16
Cc1sc2nc(CSc3nc4ccccc4c(=O)n3CCCN3CCOCC3)[nH]c(=O)c2c1C | -23 | 0 | 3 | 25 | 17 | 50* | 89* | -33 | 38
CCOC(=O)[C@]12CCC=C1N(Cc1ccco1)C(=O)[C@H](CC(=O)N1CCN(C(=O)c3ccco3)CC1)C2 | -1 | . | 3 | 2 | 2 | . | . | . | .
Cc1c(C(=O)N/N=C/c2ccc(O)c(Br)c2)sc(N)c1C#N | -53 | -11 | 18 | -6 | 14 | 58* | 54* | 20 | 41*
CCCCn1nnnc1C(c1ccccc1)N1CCN(c2ncccc2C(F)(F)F)CC1 (stereo not drawn) | -5 | . | 4 | -2 | -3 | . | . | . | .
N#CCSc1nc2cc(C(=O)N3CCC(C(N)=O)CC3)ccc2c2nc3ccccc3n12 | -5 | -4 | 2 | 21 | 1 | 34* | 40 | -39 | 7
CC12CCC3C(CCC4CC(O)CCC43C)C1CC(=O)C2 (stereo not drawn) | 4 | -4 | 1 | 14 | -5 | 11 | . | . | .
COCCNc1nc(-c2cc(C)n(CCc3ccc(OC)cc3)c2C)cs1 | 5 | 35 | 0 | 17 | 8 | 15 | . | . | .
COc1ccccc1-n1cc(C(=O)c2cc(Cl)ccc2O)cc(C#N)c1=O | -17 | -5 | -5 | 4 | 4 | 47* | 17 | -23 | 8
